ChEMBL document CHEMBL4130549, “Synthesis and bioactivities study of new antibacterial peptide mimics: The dialkyl cationic amphiphiles” (Eur J Med Chem, 2018)
Calls of active or inactive are those of the source. No cut-off for these calls is given here.

What was measured:
Enterobacteriaceae [1] = test: Antibacterial activity against NDM-1-producing Enterobacteriaceae isolate N10 after 16 to 20 hrs by broth microdilution method; assay type: functional
Summary of the method: (§1)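 Broth microdilution per CLSI in cation-adjusted Mueller-Hinton broth; 4-6 h cultures (~10⁸ CFU/mL) diluted to ~10⁶ CFU/mL and mixed 1:1 with twofold dilutions of water-dissolved compound (256 to 0.5 µg/mL). Incubated 16-20 h at 37 °C; MIC read visually. Each concentration run in duplicate, whole experiment repeated at least twice. MRSA, KPC and NDM-1 strains were clinical isolates.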

Enterobacteriaceae [2] = test: Antibacterial activity against NDM-1-producing Enterobacteriaceae isolate N1 after 16 to 20 hrs by broth microdilution method; assay type: functional; summary of the method: as §1
Staphylococcus aureus [3] = test: Antibacterial activity against methicillin-resistant Staphylococcus aureus isolate M7 after 16 to 20 hrs by broth microdilution method; assay type: functional
Summary of the method: (§2)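 CLSI broth microdilution in cation-adjusted Mueller-Hinton broth. A 4-6 h culture was diluted to about 10⁶ CFU/mL and mixed 1:1 with twofold compound dilutions (256–0.5 µg/mL before mixing) prepared from aqueous stocks. Plates were incubated at 37 °C for 16-20 h. Each concentration was tested in duplicate, and the experiment was repeated at least twice.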

Staphylococcus aureus [4] = test: Antibacterial activity against methicillin-resistant Staphylococcus aureus isolate M10 after 16 to 20 hrs by broth microdilution method; assay type: functional; summary of the method: as §2
Klebsiella pneumoniae [5] = test: Antibacterial activity against carbapenemase-producing Klebsiella pneumoniae isolate K1 after 16 to 20 hrs by broth microdilution method; assay type: functional; summary of the method: as §1
Klebsiella pneumoniae [6] = test: Antibacterial activity against carbapenemase-producing Klebsiella pneumoniae isolate K4 after 16 to 20 hrs by broth microdilution method; assay type: functional; summary of the method: as §1
Staphylococcus aureus [7] = test: Antibacterial activity against methicillin-resistant Staphylococcus aureus isolate M2 after 16 to 20 hrs by broth microdilution method; assay type: functional; summary of the method: as §2
Enterobacteriaceae [8] = test: Antibacterial activity against NDM-1-producing Enterobacteriaceae isolate N3 after 16 to 20 hrs by broth microdilution method; assay type: functional; summary of the method: as §1
Klebsiella pneumoniae [9] = test: Antibacterial activity against carbapenemase-producing Klebsiella pneumoniae after 16 to 20 hrs by broth microdilution method; assay type: functional; summary of the method: as §1
Staphylococcus aureus [10] = test: Antibacterial activity against methicillin-resistant Staphylococcus aureus isolate M8 after 16 to 20 hrs by broth microdilution method; assay type: functional; summary of the method: as §2
Staphylococcus aureus [11] = test: Antibacterial activity against methicillin-resistant Staphylococcus aureus isolate M9 after 16 to 20 hrs by broth microdilution method; assay type: functional; summary of the method: as §2
Escherichia coli [12] = test: Induction of outer membrane permeabilization in Escherichia coli ATCC 25922 at 20 ug/ml measured every 2 mins for 12 mins by NPN staining based fluorescence assay; assay type: functional, organism-based
Summary of the method: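 Mid-log E. coli (~10^8 CFU/mL) in black plates pre-incubated about 40 min with NPN (10 µM, 50 µL). Baseline read 8 min (ex 350/em 420 nm), then compound added to 20 µg/mL final and fluorescence followed every 2 min for 12 min. Water-treated control.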

Enterobacteriaceae [13] = test: Antibacterial activity against NDM-1-producing Enterobacteriaceae isolate N5 after 16 to 20 hrs by broth microdilution method; assay type: functional; summary of the method: as §1
Klebsiella pneumoniae [14] = test: Antibacterial activity against carbapenemase-producing Klebsiella pneumoniae isolate K6 after 16 to 20 hrs by broth microdilution method; assay type: functional; summary of the method: as §1
Enterobacteriaceae [15] = test: Antibacterial activity against NDM-1-producing Enterobacteriaceae isolate N6 after 16 to 20 hrs by broth microdilution method; assay type: functional; summary of the method: as §1
Klebsiella pneumoniae [16] = test: Antibacterial activity against carbapenemase-producing Klebsiella pneumoniae isolate K10 after 16 to 20 hrs by broth microdilution method; assay type: functional; summary of the method: as §1
Staphylococcus aureus [17] = test: Induction of cytoplasmic membrane depolarization in Staphylococcus aureus ATCC 29213 at 20 ug/ml measured every 2 mins for 12 mins by diSC35 staining based fluorescence assay; assay type: functional, organism-based
Summary of the method: (§3)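 Mid-log cells (4–6 h) pelleted, washed and resuspended (~10^8 CFU/mL) in PBS for S. aureus, or in 5 mM HEPES, 5 mM glucose and 100 mM KCl (1:1:1) for E. coli. Preloaded with diSC35 (10 µM, 50 µL), 30 min for S. aureus and 40 min plus EDTA (200 µM, 50 µL) for E. coli. Baseline read 8 min (ex 622/em 670 nm), then compound added to 20 µg/mL final and read every 2 min for 12 min. Water control.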

Staphylococcus aureus [18] = test: Antibacterial activity against methicillin-resistant Staphylococcus aureus isolate M6 after 16 to 20 hrs by broth microdilution method; assay type: functional; summary of the method: as §2
Enterobacteriaceae [19] = test: Antibacterial activity against NDM-1-producing Enterobacteriaceae isolate N2 after 16 to 20 hrs by broth microdilution method; assay type: functional; summary of the method: as §1
Staphylococcus aureus [20] = test: Antibacterial activity against methicillin-resistant Staphylococcus aureus after 16 to 20 hrs by broth microdilution method; assay type: functional; summary of the method: as §2
Enterobacteriaceae [21] = test: Antibacterial activity against NDM-1-producing Enterobacteriaceae isolate N7 after 16 to 20 hrs by broth microdilution method; assay type: functional; summary of the method: as §1
Klebsiella pneumoniae [22] = test: Antibacterial activity against carbapenemase-producing Klebsiella pneumoniae isolate K9 after 16 to 20 hrs by broth microdilution method; assay type: functional; summary of the method: as §1
Escherichia coli [23] = test: Antibacterial activity against Escherichia coli ATCC 25922 after 16 to 20 hrs by broth microdilution method; assay type: functional; summary of the method: as §1
Escherichia coli [24] = test: Induction of inner membrane permeabilization in Escherichia coli ATCC 25922 at 20 ug/ml measured every 2 mins for 12 mins by propidium iodide staining based fluorescence assay; assay type: functional, organism-based
Summary of the method: (§4)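 Mid-log cells (~10^8 CFU/mL) pre-incubated with propidium iodide (10 µM, 50 µL), 30 min for S. aureus and 40 min for E. coli. Fluorescence (ex 535/em 617 nm) read for 8 min, then compound added to 20 µg/mL final and monitored every 2 min for 12 min. Water-treated control.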

Enterobacteriaceae [25] = test: Antibacterial activity against NDM-1-producing Enterobacteriaceae isolate N9 after 16 to 20 hrs by broth microdilution method; assay type: functional; summary of the method: as §1
Enterococcus faecalis = test: Antibacterial activity against Enterococcus faecalis after 16 to 20 hrs by broth microdilution method; assay type: functional; summary of the method: as §1
Escherichia coli [26] = test: Induction of cytoplasmic membrane depolarization in Escherichia coli ATCC 25922 at 20 ug/ml measured every 2 mins for 12 mins by diSC35 staining based fluorescence assay; assay type: functional, organism-based; summary of the method: as §3
Enterobacteriaceae [27] = test: Antibacterial activity against NDM-1-producing Enterobacteriaceae isolate N8 after 16 to 20 hrs by broth microdilution method; assay type: functional; summary of the method: as §1
Staphylococcus aureus [28] = test: Antibacterial activity against methicillin-resistant Staphylococcus aureus isolate M4 after 16 to 20 hrs by broth microdilution method; assay type: functional; summary of the method: as §2
Klebsiella pneumoniae [29] = test: Antibacterial activity against carbapenemase-producing Klebsiella pneumoniae isolate K2 after 16 to 20 hrs by broth microdilution method; assay type: functional; summary of the method: as §1
Enterobacteriaceae [30] = test: Antibacterial activity against NDM-1-producing Enterobacteriaceae isolate N4 after 16 to 20 hrs by broth microdilution method; assay type: functional; summary of the method: as §1
Staphylococcus aureus [31] = test: Antibacterial activity against methicillin-resistant Staphylococcus aureus isolate M5 after 16 to 20 hrs by broth microdilution method; assay type: functional; summary of the method: as §2
Staphylococcus aureus [32] = test: Antibacterial activity against methicillin-resistant Staphylococcus aureus isolate M3 after 16 to 20 hrs by broth microdilution method; assay type: functional; summary of the method: as §2
Salmonella enterica = test: Antibacterial activity against Salmonella enterica after 16 to 20 hrs by broth microdilution method; assay type: functional; summary of the method: as §1
Staphylococcus aureus [33] = test: Antibacterial activity against methicillin-resistant Staphylococcus aureus isolate M1 after 16 to 20 hrs by broth microdilution method; assay type: functional; summary of the method: as §2
Klebsiella pneumoniae [34] = test: Antibacterial activity against carbapenemase-producing Klebsiella pneumoniae isolate K3 after 16 to 20 hrs by broth microdilution method; assay type: functional; summary of the method: as §1
[35] = Hemolytic activity in sheep RBC after 1 hr; assay type: ADME, cell-based, Ovis aries, Erythrocyte; details: sheep red blood cells (erythrocytes)
Summary of the method: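 Sheep RBCs suspended at 5% in PBS; 150 µL added to 50 µL compound dilutions (5120 to 10 µg/mL series). Incubated 1 h at 37 °C, then centrifuged; supernatant absorbance read at 540 nm. Lysis (%) = (A−A0)/(Atotal−A0)×100, with untreated 5% RBC as A0 and 0.1% Triton X-100 as total.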

Staphylococcus aureus [36] = test: Antibacterial activity against Staphylococcus aureus ATCC 29213 after 16 to 20 hrs by broth microdilution method; assay type: functional; summary of the method: as §2
Klebsiella pneumoniae [37] = test: Antibacterial activity against carbapenemase-producing Klebsiella pneumoniae isolate K8 after 16 to 20 hrs by broth microdilution method; assay type: functional; summary of the method: as §1
Staphylococcus aureus [38] = test: Induction of inner membrane permeabilization in Staphylococcus aureus ATCC 29213 at 20 ug/ml measured every 2 mins for 12 mins by propidium iodide staining based fluorescence assay; assay type: functional, organism-based; summary of the method: as §4
Enterobacteriaceae [39] = test: Antibacterial activity against NDM-1-producing Enterobacteriaceae after 16 to 20 hrs by broth microdilution method; assay type: functional; summary of the method: as §1
Klebsiella pneumoniae [40] = test: Antibacterial activity against carbapenemase-producing Klebsiella pneumoniae isolate K5 after 16 to 20 hrs by broth microdilution method; assay type: functional; summary of the method: as §1
Klebsiella pneumoniae [41] = test: Antibacterial activity against carbapenemase-producing Klebsiella pneumoniae isolate K7 after 16 to 20 hrs by broth microdilution method; assay type: functional; summary of the method: as §1

CCCCCCCCN(CCCCCCCC)C(=O)[C@H](N)CO.Cl
MIC (Enterobacteriaceae [1]): 16 µg/mL
MIC (Enterobacteriaceae [2]): 32 µg/mL
MIC (Staphylococcus aureus [3]): 4 µg/mL
MIC (Staphylococcus aureus [4]): 4 µg/mL
MIC (Klebsiella pneumoniae [5]): 32 µg/mL
MIC (Klebsiella pneumoniae [6]): 32 µg/mL
MIC (Staphylococcus aureus [7]): 4 µg/mL
MIC (Enterobacteriaceae [8]): 16 µg/mL
MIC (Klebsiella pneumoniae [9]): 32 µg/mL
MIC (Staphylococcus aureus [10]): 4 µg/mL
MIC (Staphylococcus aureus [11]): 4 µg/mL
Activity (Escherichia coli [12]): Active
MIC (Enterobacteriaceae [13]): 16 µg/mL
MIC (Klebsiella pneumoniae [14]): 32 µg/mL
MIC (Enterobacteriaceae [15]): 16 µg/mL
MIC (Klebsiella pneumoniae [16]): 32 µg/mL
Activity (Staphylococcus aureus [17]): Active
MIC (Staphylococcus aureus [18]): 4 µg/mL
MIC (Enterobacteriaceae [19]): 16 µg/mL
MIC (Staphylococcus aureus [20]): 4 µg/mL
MIC (Enterobacteriaceae [21]): 32 µg/mL
MIC (Klebsiella pneumoniae [22]): 32 µg/mL
MIC (Escherichia coli [23]): 8 µg/mL
Activity (Escherichia coli [24]): Active
MIC (Enterobacteriaceae [25]): 16 µg/mL
MIC (Enterococcus faecalis): 4 µg/mL
Activity (Escherichia coli [26]): Active
MIC (Enterobacteriaceae [27]): 32 µg/mL
MIC (Staphylococcus aureus [28]): 4 µg/mL
MIC (Klebsiella pneumoniae [29]): 32 µg/mL
MIC (Enterobacteriaceae [30]): 16 µg/mL
MIC (Staphylococcus aureus [31]): 4 µg/mL
MIC (Staphylococcus aureus [32]): 4 µg/mL
MIC (Salmonella enterica): 8 µg/mL
MIC (Staphylococcus aureus [33]): 4 µg/mL
MIC (Klebsiella pneumoniae [34]): 32 µg/mL
HC50 at 1 h [35]: 367 µg/mL
MIC (Staphylococcus aureus [36]): 4 µg/mL
MIC (Klebsiella pneumoniae [37]): 32 µg/mL
Activity (Staphylococcus aureus [38]): Active
MIC (Enterobacteriaceae [39]): 16 µg/mL
MIC (Klebsiella pneumoniae [40]): 32 µg/mL
MIC (Klebsiella pneumoniae [41]): 32 µg/mL

CCCCCCCCCCCN(CCCCCCCCCCC)C(=O)[C@@H](N)CCCCN.Cl.Cl
MIC (Enterobacteriaceae [1]): 32 µg/mL
MIC (Enterobacteriaceae [2]): 32 µg/mL
MIC (Staphylococcus aureus [3]): 4 µg/mL
MIC (Staphylococcus aureus [4]): 4 µg/mL
MIC (Klebsiella pneumoniae [5]): 32 µg/mL
MIC (Klebsiella pneumoniae [6]): 8 µg/mL
MIC (Staphylococcus aureus [7]): 1 µg/mL
MIC (Enterobacteriaceae [8]): 32 µg/mL
MIC (Klebsiella pneumoniae [9]): 8 µg/mL
MIC (Staphylococcus aureus [10]): 4 µg/mL
MIC (Staphylococcus aureus [11]): 4 µg/mL
Activity (Escherichia coli [12]): Active
MIC (Enterobacteriaceae [13]): 32 µg/mL
MIC (Klebsiella pneumoniae [14]): 32 µg/mL
MIC (Enterobacteriaceae [15]): 32 µg/mL
MIC (Klebsiella pneumoniae [16]): 32 µg/mL
Activity (Staphylococcus aureus [17]): Active
MIC (Staphylococcus aureus [18]): 4 µg/mL
MIC (Enterobacteriaceae [19]): 32 µg/mL
MIC (Staphylococcus aureus [20]): 4 µg/mL
MIC (Enterobacteriaceae [21]): 16 µg/mL
MIC (Klebsiella pneumoniae [22]): 32 µg/mL
MIC (Escherichia coli [23]): 16 µg/mL
Activity (Escherichia coli [24]): Active
MIC (Enterobacteriaceae [25]): 32 µg/mL
MIC (Enterococcus faecalis): 2 µg/mL
Activity (Escherichia coli [26]): Active
MIC (Enterobacteriaceae [27]): 16 µg/mL
MIC (Staphylococcus aureus [28]): 2 µg/mL
MIC (Klebsiella pneumoniae [29]): 16 µg/mL
MIC (Enterobacteriaceae [30]): 32 µg/mL
MIC (Staphylococcus aureus [31]): 4 µg/mL
MIC (Staphylococcus aureus [32]): 2 µg/mL
MIC (Salmonella enterica): 8 µg/mL
MIC (Staphylococcus aureus [33]): 2 µg/mL
MIC (Klebsiella pneumoniae [34]): 16 µg/mL
HC50 at 1 h [35]: 89 µg/mL
MIC (Staphylococcus aureus [36]): 4 µg/mL
MIC (Klebsiella pneumoniae [37]): 8 µg/mL
Activity (Staphylococcus aureus [38]): Active
MIC (Enterobacteriaceae [39]): 32 µg/mL
MIC (Klebsiella pneumoniae [40]): 32 µg/mL
MIC (Klebsiella pneumoniae [41]): 32 µg/mL
